{"source": "paper PMC8354861", "about": "(Bioorganic & Medicinal Chemistry, 2021)", "key": {"ICR mice": {"test_system": "ICR mice", "experiment": "Acute toxicity study in ICR mice", "format": "in vivo", "method_in_brief": "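Male ICR mice (28–36 g), 15 animals randomised into five groups of three, fasted 16 h. Each group received one oral gavage dose of test compound at 50, 100, 200, 500 or 1000 mg/kg in 5% DMSO, 5% Solution Hs15 and 90% saline. Mortality was recorded over 7 days; body weight, organ weight and tissue histology were assessed after sacrifice.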"}, "SARS-CoV-2": {"test_system": "SARS-CoV-2", "experiment": "Antiviral activity against SARS-CoV-2 in Vero E6 cells", "format": "cell-based"}, "[1]": {"experiment": "Stability in simulated intestinal fluid", "format": "in vitro ADME", "conditions": "SIF with pancreatin", "method_in_brief": "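Simulated intestinal fluid was made to the USP recipe: KH2PO4, 0.2 M NaOH and 10 g/L pancreatin, adjusted to pH 6.8. Test compound stock (2 μM in DMF) was diluted into the fluid and incubated at 37 °C for up to 24 h, sampled at 0, 1, 2, 3, 4, 6 and 24 h. Reactions were stopped with ice-cold acetonitrile, centrifuged, and supernatants analysed by HPLC.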"}, "[2]": {"conditions": "rats; cited from earlier work"}, "[3]": {"conditions": "dogs; cited from earlier work"}, "[4]": {"conditions": "cynomolgus monkeys; cited from earlier work"}, "physchem": {"experiment": "physchem", "conditions": "pH 6"}}, "note": "Like-named read-outs stand apart in the source and are kept apart here."}
{"compound": "CC(C)C(=O)OC[C@H]1O[C@@](C#N)(c2ccc3c(N)ncnn23)[C@H](O)[C@@H]1O", "note": "[Compound 5c, ((2R,3S,4R,5R)-5-(4-aminopyrrolo[2,1-f][1,2,4]triazin-7-yl)-5-cyano-3,4-dihydroxytetrahydrofuran-2-yl)methyl isobutyrate]", "values": [{"measurement": "well tolerated oral dosage", "setting": "ICR mice; single oral dose", "result": "up to 1000 mg/kg"}, {"measurement": "mortality", "setting": "ICR mice; single oral gavage 50-1000 mg/kg, 7-day observation period", "result": "No mortality"}, {"measurement": "changes in body weight, organ weight, or tissue histology", "setting": "ICR mice; single oral gavage 50-1000 mg/kg, after sacrifice", "result": "No significant changes"}]}
{"compound": "CCC(CC)COC(=O)[C@H](C)N[P@](=O)(OC[C@H]1O[C@@](C#N)(c2cc(F)c3c(N)ncnn23)[C@H](O)[C@@H]1O)Oc1ccccc1", "note": "[Compound 7, 2-ethylbutyl ((S)-(((2R,3S,4R,5R)-5-(4-amino-5-fluoropyrrolo[2,1-f][1,2,4]triazin-7-yl)-5-cyano-3,4-dihydroxytetrahydrofuran-2-yl)methoxy)(phenoxy)phosphoryl)-L-alaninate]", "values": [{"measurement": "anti-SARS-CoV-2 activity (in words)", "setting": "SARS-CoV-2", "result": "reduced activity"}]}
{"compound": "N#C[C@@]1(c2cc(F)c3c(N)ncnn23)O[C@H](CO)[C@@H](O)[C@H]1O", "note": "[Compound 1c, (2R,3R,4S,5R)-2-(4-amino-5-fluoropyrrolo[2,1-f][1,2,4]triazin-7-yl)-3,4-dihydroxy-5-(hydroxymethyl)tetrahydrofuran-2-carbonitrile]", "values": [{"measurement": "anti-SARS-CoV-2 activity (in words)", "setting": "SARS-CoV-2", "result": "able to inhibit the viral replication"}, {"measurement": "anti-SARS-CoV-2 activity (in words)", "setting": "SARS-CoV-2; listed as 3c", "result": "moderate anti-SARS-CoV-2 activity"}]}
{"compound": "OC[C@H]1O[C@@H](c2ccc3c(NO)ncnn23)[C@H](O)[C@@H]1O", "note": "[Compound 3b, (2S,3R,4S,5R)-2-(4-(hydroxyamino)pyrrolo[2,1-f][1,2,4]triazin-7-yl)-5-(hydroxymethyl)tetrahydrofuran-3,4-diol]", "values": [{"measurement": "anti-SARS-CoV-2 activity (in words)", "setting": "SARS-CoV-2", "result": "did not show any antiviral activity"}]}
{"compound": "CC(C)C(=O)O[C@H]1[C@@H](O)[C@](C#N)(c2ccc3c(N)ncnn23)O[C@@H]1CO", "note": "[Compound 5a, (2R,3S,4R,5R)-5-(4-aminopyrrolo[2,1-f][1,2,4]triazin-7-yl)-5-cyano-4-hydroxy-2-(hydroxymethyl)tetrahydrofuran-3-yl isobutyrate]", "values": [{"measurement": "stability in SIF (in words)", "setting": "[1]", "result": "good stability"}]}
{"compound": "N#C[C@@]1(c2ccc3c(N)ncnn23)O[C@H](CO)[C@@H](O)[C@H]1O", "note": "[GS-441524]", "values": [{"measurement": "F (oral bioavailability)", "setting": "[2]", "result": 33, "unit": "%"}, {"measurement": "F (oral bioavailability)", "setting": "[3]", "result": 85, "unit": "%"}, {"measurement": "F (oral bioavailability)", "setting": "[4]", "result": 8.3, "unit": "%"}, {"measurement": "solubility", "setting": "physchem", "result": 105, "unit": "µg/mL"}]}
{"compound": "(3R,4S,5R)-2-(4-aminopyrrolo[2,1-f][1,2,4]triazin-7-yl)-2-cyclopropyl-5-(hydroxymethyl)tetrahydrofuran-3,4-diol [Compound 2d]", "values": [{"measurement": "Inhibition rate", "setting": "SARS-CoV-2; at 5 µM", "result": "<10", "unit": "%"}]}
{"compound": "N#C[C@@]1(c2cc(Cl)c3c(N)ncnn23)O[C@H](CO)[C@@H](O)[C@H]1O", "note": "[Compound 1a, (2R,3R,4S,5R)-2-(4-amino-5-chloropyrrolo[2,1-f][1,2,4]triazin-7-yl)-3,4-dihydroxy-5-(hydroxymethyl)tetrahydrofuran-2-carbonitrile]", "values": [{"measurement": "anti-SARS-CoV-2 activity (in words)", "setting": "SARS-CoV-2", "result": "loss of the anti-SARS-CoV-2 activity"}]}
{"compound": "N#Cc1cc([C@]2(C#N)O[C@H](CO)[C@@H](O)[C@H]2O)n2ncnc(N)c12", "note": "[Compound 1d, 4-amino-7-((2R,3R,4S,5R)-2-cyano-3,4-dihydroxy-5-(hydroxymethyl)tetrahydrofuran-2-yl)pyrrolo[2,1-f][1,2,4]triazine-5-carbonitrile]", "values": [{"measurement": "anti-SARS-CoV-2 activity (in words)", "setting": "SARS-CoV-2", "result": "loss of the anti-SARS-CoV-2 activity"}]}
